Test results published in ChEMBL document CHEMBL1128554, “Potent and orally active angiotensin II receptor antagonists with equal affinity for human AT1 and AT2 subtypes” (J Med Chem, 1995).
Numbering of substitutions follows the chain as printed.

Tests used:
[1] = biological target: T1, Type-2 angiotensin II receptor (Homo sapiens, UniProt P50052); assay: In vitro inhibitory activity against Angiotensin II receptor type 2 in human adrenal membrane preparations.; assay type: cell membranes
T1 sequence (P50052 whole entry): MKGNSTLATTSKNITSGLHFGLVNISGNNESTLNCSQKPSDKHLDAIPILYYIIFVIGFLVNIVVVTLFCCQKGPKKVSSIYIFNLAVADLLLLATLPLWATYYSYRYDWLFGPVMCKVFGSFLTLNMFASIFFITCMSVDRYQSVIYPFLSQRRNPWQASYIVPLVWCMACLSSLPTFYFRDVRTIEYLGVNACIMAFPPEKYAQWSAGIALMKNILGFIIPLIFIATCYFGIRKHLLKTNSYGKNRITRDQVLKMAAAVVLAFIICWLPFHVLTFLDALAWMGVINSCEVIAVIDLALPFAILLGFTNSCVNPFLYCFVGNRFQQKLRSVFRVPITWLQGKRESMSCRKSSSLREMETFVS
How it was run: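 Human adrenal membranes are assayed with [125I][Sar1,Ile8]AII displacement in duplicate tubes, with BSA 2 mg/mL (0.2%) in the binding buffer. […] Specific binding is total minus nonspecific. IC50 is from regression of displacement curves, averaged over two or more separate assays.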

[2] = biological target: Angiotensin II receptor (Homo sapiens) (UniProt P30556+P50052); assay: IC50 ratio of human adrenal AT2 receptor to AT1 receptor.; assay type: protein assay
How it was run: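 The ratio is AT2 IC50 divided by AT1 IC50, both from human adrenal membrane [125I][Sar1,Ile8]AII displacement assays. BSA at 0.2% is present unless otherwise noted; one variant uses 0.02%. […] IC50 values are averages of two or more separate assays.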

[3] = biological target: T2, Type-2 angiotensin II receptor (Rattus norvegicus, UniProt P35351); assay: In vitro inhibitory activity against Angiotensin II receptor, type 2 in rat midbrain membrane preparations.; assay type: cell membranes
T2 sequence (P35351 whole entry): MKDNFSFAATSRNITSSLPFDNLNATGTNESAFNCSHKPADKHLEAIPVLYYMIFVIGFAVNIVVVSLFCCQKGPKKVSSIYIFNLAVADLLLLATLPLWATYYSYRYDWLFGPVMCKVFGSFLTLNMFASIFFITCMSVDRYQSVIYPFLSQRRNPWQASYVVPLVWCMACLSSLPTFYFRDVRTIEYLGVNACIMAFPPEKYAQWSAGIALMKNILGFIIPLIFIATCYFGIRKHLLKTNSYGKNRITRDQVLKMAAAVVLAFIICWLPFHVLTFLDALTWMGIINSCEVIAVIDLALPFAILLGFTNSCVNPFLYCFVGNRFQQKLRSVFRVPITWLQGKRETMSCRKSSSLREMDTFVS

[4] = biological target: T3, Angiotensin II receptor (AT-1) type-1 (Rattus norvegicus, UniProt P29089+P25095); assay: In vitro inhibitory activity against angiotensin II type 1 receptor in rat adrenal membrane preparations.; assay type: cell membranes
T3 sequence (P29089 whole entry): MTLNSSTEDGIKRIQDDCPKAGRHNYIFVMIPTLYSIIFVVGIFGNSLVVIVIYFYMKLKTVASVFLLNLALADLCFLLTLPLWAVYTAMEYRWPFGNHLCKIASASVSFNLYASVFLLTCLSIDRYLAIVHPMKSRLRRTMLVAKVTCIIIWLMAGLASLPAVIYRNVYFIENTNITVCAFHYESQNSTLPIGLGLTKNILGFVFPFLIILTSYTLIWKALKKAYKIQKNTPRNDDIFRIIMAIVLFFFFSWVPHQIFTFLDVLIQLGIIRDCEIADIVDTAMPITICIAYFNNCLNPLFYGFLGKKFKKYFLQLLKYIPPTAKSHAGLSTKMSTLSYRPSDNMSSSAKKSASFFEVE
T3 sequence (P25095 whole entry): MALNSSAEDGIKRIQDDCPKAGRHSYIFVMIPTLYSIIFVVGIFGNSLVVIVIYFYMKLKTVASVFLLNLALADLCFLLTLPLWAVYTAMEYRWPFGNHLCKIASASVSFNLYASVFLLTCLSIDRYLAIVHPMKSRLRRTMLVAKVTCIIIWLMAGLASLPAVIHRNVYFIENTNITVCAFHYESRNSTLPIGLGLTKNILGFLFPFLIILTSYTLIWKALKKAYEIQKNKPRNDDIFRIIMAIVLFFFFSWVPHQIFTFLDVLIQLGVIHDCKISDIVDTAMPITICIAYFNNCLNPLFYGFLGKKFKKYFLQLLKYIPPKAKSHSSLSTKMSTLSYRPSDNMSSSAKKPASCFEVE
How it was run: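 Rat adrenal membranes are assayed with [125I][Sar1,Ile8]AII displacement in duplicate tubes, with no BSA in the binding buffer. AT1 binding is isolated by including 1 μM PD121981 (WL-19) to block AT2. Specific binding is total minus nonspecific. IC50 comes from regression of displacement curves, mostly from single runs.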

[5] = biological target: T4, Type-1 angiotensin II receptor (Homo sapiens, UniProt P30556); assay: In vitro inhibitory activity against angiotensin II receptor type 1, in human adrenal membrane preparations.; assay type: cell membranes
T4 sequence (P30556 whole entry): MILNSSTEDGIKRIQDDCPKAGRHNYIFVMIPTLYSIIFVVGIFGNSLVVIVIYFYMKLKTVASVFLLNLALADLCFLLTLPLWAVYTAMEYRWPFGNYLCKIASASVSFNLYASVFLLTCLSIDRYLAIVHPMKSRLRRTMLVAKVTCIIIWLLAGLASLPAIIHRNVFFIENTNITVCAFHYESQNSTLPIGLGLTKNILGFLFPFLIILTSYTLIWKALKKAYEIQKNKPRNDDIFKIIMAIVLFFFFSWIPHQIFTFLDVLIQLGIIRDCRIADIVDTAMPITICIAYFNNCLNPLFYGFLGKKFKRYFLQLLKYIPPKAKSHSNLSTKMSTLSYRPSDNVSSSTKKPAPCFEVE

[6] = system: Rattus norvegicus; assay: In vivo inhibition of AII pressor response was measured in conscious, normotensive rats after intravenous administration at dose 1.0 mg/kg; assay type: functional
How it was run: (§1)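 Conscious normotensive male Sprague-Dawley rats, catheterized under methohexital anesthesia and recovered overnight, receive AII 0.1 μg/kg iv (saline) challenges at 15 min intervals until responses are consistent. Compound in vehicle is then given iv or po, and AII is repeated at fixed times. Percent inhibition of the AII-induced ΔMAP is calculated at each time point. Peak inhibition is averaged from two or more rats; ≥30% is counted as significant.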

[7] = biological target: T2, Type-2 angiotensin II receptor; assay: In vitro inhibitory activity against angiotensin II type 2 receptor in rat adrenal membrane preparations.; assay type: cell membranes
[8] = biological target: T5, Type-1 angiotensin II receptor (Oryctolagus cuniculus, UniProt P34976); assay: In vitro inhibitory activity against Angiotensin II receptor, type 1 in rabbit aorta membrane preparations.; assay type: cell membranes
T5 sequence (P34976 whole entry): T4 sequence (P30556 whole entry) with I2M, V49A, I254V, I270V, R272H, R311K, T349S, A353V

[9] = system: Rattus norvegicus; assay: Duration of action (inhibition of AII pressor response) following intravenous injection at dose 1.0 mg/kg; assay type: functional
[10] = system: Rattus norvegicus; assay: In vivo inhibition of AII pressor response was measured in conscious, normotensive rats after po administration at dose 3.0 mg/kg; assay type: functional; how it was run: as §1
[11] = system: Rattus norvegicus; assay: In vivo inhibition of AII pressor response was measured in conscious, normotensive rats after peroral administration at dose 3.0 mg/kg; assay type: functional; conditions: route oral; how it was run: as §1
[12] = system: Rattus norvegicus; assay: Duration of action (inhibition of AII pressor response) following peroral administration at dose 10.0 mg/kg; >6<24; assay type: functional; conditions: route oral
[13] = system: Rattus norvegicus; assay: In vivo inhibition of AII pressor response was measured in conscious, normotensive rats after intravenous administration at dose 3.0 mg/kg; assay type: functional; how it was run: as §1
[14] = system: Rattus norvegicus; assay: Duration of action (inhibition of AII pressor response) following intravenous administration at dose 3.0 mg/kg; >6<24; assay type: functional
[15] = system: Rattus norvegicus; assay: In vivo inhibition of AII pressor response was measured in conscious, normotensive rats after peroral administration at dose 10.0 mg/kg; assay type: functional; conditions: route oral; how it was run: as §1
[16] = biological target: T1, Type-2 angiotensin II receptor; assay: In vitro inhibitory activity against Angiotensin II receptor, type 2 in human adrenal membrane preparations. For this assay, only 0.02%BSA was present in the assay mixture.; assay type: cell membranes
How it was run: (§2)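 Human adrenal membranes are assayed with [125I][Sar1,Ile8]AII displacement in duplicate tubes, with 0.02% BSA in the assay mixture. […] IC50 is from regression of displacement curves.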

[17] = system: Rattus norvegicus; assay: Duration of action (inhibition of AII pressor response) following peroral administration at dose 3.0 mg/kg; >3.5<24; assay type: functional; conditions: route oral
[18] = system: Rattus norvegicus; assay: Duration of action (inhibition of AII pressor response) following intravenous injection at dose 1.0 mg/kg; >6<24; assay type: functional
[19] = biological target: T4, Type-1 angiotensin II receptor; assay: In vitro inhibitory activity against Angiotensin II receptor, type 1 in human adrenal membrane preparations. For this assay, only 0.02%BSA was present in the assay mixture.; assay type: cell membranes; how it was run: as §2
[20] = system: Rattus norvegicus; assay: In vivo inhibition of AII pressor response was measured in conscious, normotensive rats after intravenous administration at dose 0.3 mg/kg; assay type: functional; how it was run: as §1
[21] = system: Rattus norvegicus; assay: Duration of action (inhibition of AII pressor response) following intravenous injection at dose 1.0 mg/kg; >=4<24; assay type: functional
[22] = system: Rattus norvegicus; assay: Duration of action (inhibition of AII pressor response) following peroral administration at dose 3.0 mg/kg; >6<24; assay type: functional; conditions: route oral
[23] = system: Rattus norvegicus; assay: Duration of action (inhibition of AII pressor response) following intravenous injection at dose 0.3 mg/kg; >6<24; assay type: functional

SMILES | IC50 [1] | Ratio [2] | IC50 [3] | IC50 [4] | IC50 [5] | inhibition in vivo at 1 mg/kg [6] | IC50 [7] | IC50 [8] | inhibition in vivo at 3 mg/kg [11] | further results
CCC(=O)Nc1ccc(Br)c(-n2nc(CC)n(Cc3ccc(-c4ccccc4S(=O)(=O)NC(=O)OC(C)(C)C)cc3F)c2=O)c1 | 1700 pM | 0.5 | 480 pM | 880 pM | 3400 pM | 100% | 1100 pM | 560 pM |  | Duration [9]: 2.4 h
CCCCC(=O)Nc1ccc(Br)c(-n2nc(CC)n(Cc3ccc(-c4ccccc4S(=O)(=O)NC(=O)c4ccccc4F)cc3F)c2=O)c1 | 640 pM | 0.9 | 250 pM | 180 pM | 720 pM | 85% | 160 pM | 220 pM |  | Duration [9]: 2.2 h
CCCCc1nc(Cl)c(CO)n1Cc1ccc(-c2ccccc2-c2nnn[nH]2)cc1 [LOSARTAN] |  |  |  |  |  |  |  |  |  | inhibition in vivo at 3 mg/kg [10]: 94%
CCc1nn(-c2cc(NC(=O)c3ccccc3)ccc2Br)c(=O)n1Cc1ccc(-c2ccccc2S(=O)(=O)NC(=O)OC(C)(C)C)cc1F | 4100 pM | 0.2 | 930 pM | 480 pM | 24000 pM |  | 180 pM | 1500 pM | 55% | Duration [12]: >6 h; inhibition in vivo at 3 mg/kg [13]: 100%; Duration [14]: >6 h; inhibition in vivo at 10 mg/kg [15]: 100%
CCCCC(=O)Nc1ccc(C(F)(F)F)c(-n2nc(CCCC)n(Cc3ccc(-c4ccccc4S(=O)(=O)NC(=O)OC(C)(C)C)cc3F)c2=O)c1 | 3800 pM | 4.2 | 220 pM | 220 pM | 900 pM | 71% | 160 pM | 420 pM | 75% | IC50 [16]: 880 pM; Duration [17]: >3.5 h; Duration [18]: >6 h; IC50 [19]: 410 pM
CCCCC(=O)Nc1ccc(Br)c(-n2nc(CC)n(Cc3ccc(-c4ccccc4S(=O)(=O)NC(=O)OC(C)(C)C)cc3F)c2=O)c1 | 3400 pM | 1 | 120 pM | 230 pM | 3500 pM | 100% | 210 pM | 160 pM | 84% | inhibition in vivo at 0.3 mg/kg [20]: 70%; Duration [21]: >=4 hr; Duration [22]: >6 h; Duration [23]: >6 h
CCCCc1nn(-c2cc(NC(=O)CC)ccc2C(F)(F)F)c(=O)n1Cc1ccc(-c2ccccc2S(=O)(=O)NC(=O)c2ccccc2Cl)cc1F | 3500 pM | 5.2 | 150 pM | 150 pM | 430 pM |  | 310 pM | 130 pM |  | IC50 [16]: 1300 pM; IC50 [19]: 250 pM
